Screens from PubChem BioAssay.
Yeast life ext: yeast lifespan extension; S. cerevisiae growth with nicotinamide, OD615; deaD strain in restrictive glucose medium; inhibition of the nicotinamide effect, % at 10 µM; 130,000 tested, 0.68% active; AID 775;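 active means inhibition above a set limit, placed 3 SD over the median of all compounds, cut at about 26% in these data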;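 further: 0% = nicotinamide-treated wells and 100% = cells grown without nicotinamide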
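assay system = DeaD-strain S. cerevisiae | measured by = absorbance at 615 nm | probe or stimulus = nicotinamide 1.5 mM | buffer or medium = CSMM-D glucose medium, restrictive | times = 48 h at 30 °C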
WT yeast gro inh: growth inhibition of WT yeast, mitochondrial fusion screen | mitochondrial fusion phenotypic screen, WT strain | inhibition, % at 10 µM | 190,000 tested, 2.1% active | AID 1362; in the data active means inhibition above about 58%; tested in S. cerevisiae
Yeast growth inh: yeast BB579 growth reduction in restrictive medium; S. cerevisiae BB579 growth, OD615, 48 h; inhibition, % at 10 µM; 140,000 tested, 0.51% active;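 active means inhibition above a set limit, 3 SD over the mean compound inhibition, cut at about 44% in these data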
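Test system: S. cerevisiae DeaD strain BB579 yeast; Medium: restrictive CSMM-D medium; Compound: one dose, 10 µM compound with 0.25% DMSO; Incubation: 4 h cell preincubation, 48 h compound exposure, 30 °C humidified; Signal: OD at 615 nm; Benchmarks: amphotericin B at 10 µg/mL as positive control.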
KCC2 mod: modulates chloride dependent transport by human KCC2 | Q9H2X9 | KCC2 cells, thallium flux FluoZin-2 fluorescence | B-score of Tl+ flux slope (higher = more flux/activation; lower = inhibition) at 10 µM | 190,000 tested, 2.2% active;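 active means thallium flux slope and its plate-corrected score both differing from the plate sample mean at a set confidence after two filtering rounds, in either direction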;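 further: slope of fluorescence scaled to starting intensity during 10 to 20 s after thallium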
RAM network inh: inhibitors of the yeast RAM network; S. cerevisiae dse1pr::URA3 reporter, 5-FOA growth OD615, 2 d; analog-sensitive cbk1-as2 kinase mutant strain; inhibition, % at 50 µM; 190,000 tested, 1.8% active; AID 868;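 active means inhibition above a set limit, 3 SD over mean compound inhibition, cut at about 8.4% in these data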;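 further: 0% = DMSO-only wells with no growth and 100% = 10 µM 1-NA-PP1 full growth; inhibition rescues growth on 5-FOA so higher OD means more RAM inhibition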
KCC2 sec1: KCC2 (human) modulation, secondary assay. shares compounds with KCC2 mod. HEK293-KCC2, thallium flux, FluoZin2 fluorescence; hits give high values. normalised thallium flux (F/F0 slope) at 10 µM. 3,700 tested, 15% active. AID 1713;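 active means thallium flux slope above the same plate's solvent-only control mean plus 3 SD; inconclusive means the two replicate wells disagree; inactive means no significant difference from solvent-only control wells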
KCC2 bumet counter: thallium flux despite bumetanide block in KCC2 cells, secondary assay 3; shares compounds with KCC2 mod; HEK293-KCC2 + bumetanide/ouabain, thallium flux FluoZin2; hits give high values; normalized thallium flux at 10 µM; 3,700 tested, 49% active; AID 1714;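 active means thallium entry rate above the same plate's blocked-transporter control wells by more than 3 SD; inconclusive means the two repeat wells disagree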;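 further: raw slope of fluorescence over initial fluorescence between 10 and 20 s after thallium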
KCC2 sec2: confirmation of human KCC2 transport modulators; AID 1715; normalized thallium flux at 10 µM; 3,700 tested, 23% active; shares compounds with KCC2 mod; HEK293-KCC2, thallium flux FluoZin2 fluorescence; actives lie on both sides; F/F0 rise rate, 10–20 s post-thallium;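 active means thallium flux slope more than 3 SD above or below the plate's solvent-only control mean, mostly below; inconclusive means the two repeat wells disagreed; inactive means no significant shift from solvent-only controls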;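 further: raw slope with 0.1% DMSO as baseline and bumetanide as block control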
HEK counter1: counter-screen for KCC2 modulators: effect in parental HEK293 cells; thallium flux rate (normalised fluorescence) at 10 µM; AID 1716; shares compounds with KCC2 mod; thallium flux FluoZin2, ouabain; baseline-ratio fluorescence slope, 10–20 s after thallium; 3,700 tested, 46% active;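 active means thallium flux rate significantly above the same plate's solvent-only control wells, beyond their mean plus 3 SD; inconclusive means the two replicate wells gave conflicting results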
KCC2 retest ouab: KCC2 (human) modulation, ouabain retest. shares compounds with KCC2 mod. HEK293-KCC2, thallium flux FluoZin2 fluorescence; bidirectional: low = inhibitor, high = activator. raw Tl+ flux slope (below DMSO = inhibition, above = activation) at 10 µM. 3,700 tested, 48% active. AID 1717;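 active means thallium flux slope beyond 3 SD from same-plate DMSO control mean in most replicates, usually higher, sometimes lower; inconclusive means repeat tests gave conflicting results; inactive means no significant difference from controls in most replicates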;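 further: slope of initial-normalized fluorescence between seconds 10 and 20 after thallium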
HEK counter2: parental HEK flux effect, counter-screen 2; shares compounds with KCC2 mod; thallium flux slope at 10 µM; HEK293 parental, thallium flux FluoZin-2 fluorescence slope; 3,700 tested, 33% active; AID 1718;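 active means thallium flux slope above the same plate's solvent-control mean plus 3 SD in both duplicate wells; inconclusive means duplicate wells that disagreed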;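 further: run without ouabain in cells lacking the KCC2 cotransporter; slope of fluorescence scaled to its starting value between 10 and 20 s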
Numbers without * were called inactive; i = inactive; ? = inconclusive; · = no result given. A selection: hits, their analogues and other compounds. The true share with any hit is near 5.5%.

SMILES	Yeast life ext	WT yeast gro inh	Yeast growth inh	KCC2 mod	RAM network inh	KCC2 sec1	KCC2 bumet counter	KCC2 sec2	HEK counter1	KCC2 retest ouab	HEK counter2
CSCCC(NS(=O)(=O)c1ccccc1F)C(=O)NC(C)c1ccccc1 (stereo not drawn)	·	-7	·	-0.64	1	·	·	·	·	·	·
C/C(=N\NC(=S)NC1CCCCC1)c1cccs1	·	71*	·	57*	3	0.0048	0.053*	0.043*	0.027*	0.048*	0.029*
O=C(N/N=C/c1ccc(Br)s1)c1ccncc1	·	19	·	0.65	0	·	·	·	·	·	·
CC(C)c1ccc(C2C3=C(COC3=O)Nc3cc4c(cc32)OCO4)cc1 (stereo not drawn)	·	31	·	0.098	3	·	·	·	·	·	·
N#C/C(=C\c1cccs1)C(=O)Nc1nccs1	·	8	·	10*	1	0.012*	0.019*	0.035	0.013*	?	0.012*
COc1ccc(-c2nc(-c3ccncc3)no2)cc1OC	-25	26	-16	-1	1	·	·	·	·	·	·
Cc1ccc(-n2c(C)nc3c(cnn3-c3ccccc3Cl)c2=O)cc1C	-7	5	-27	-1.1	1	·	·	·	·	·	·
O=S(=O)(Nc1ccc(N2CCCCC2)cc1)c1cccs1	-11	2	-39	-0.65	0	·	·	·	·	·	·
NC(=S)NCc1cccnc1	·	-16	·	4.8*	2	0.01	0.0065	0.036	0.0075	0.023	0.011
Cc1cc2cc(CNC(=S)Nc3ccc(OC(F)(F)F)cc3)ccc2n1C	8	17	-27	0.94	4	·	·	·	·	·	·
O=C(Cc1csc(-c2ccccc2)n1)NCc1cccs1	·	3	·	-4.6*	2	0.0054	0.0054	?	?	0.013*	0.009
CC1=NN(c2nc3ccccc3[nH]2)C(=O)C1Cc1ccccc1 (stereo not drawn)	·	·	·	8.6*	·	0.0076	0.016*	0.037	0.016*	0.027*	0.019*
O=C(CN1CCN(S(=O)(=O)c2ccccc2)CC1)Nc1ccccc1C(=O)c1ccccc1	-1	25	-18	0.0012	3	·	·	·	·	·	·
COC(=O)c1c(NC(=O)CN2CCN(c3cccc(Cl)c3)CC2)sc(C)c1C	-3	10	-11	0.73	2	·	·	·	·	·	·
C=CCc1cc(Cl)ccc1OCCN1CC(C)OC(C)C1 (stereo not drawn)	·	35	·	0.25	3	·	·	·	·	·	·
S=c1[nH]nc(-c2ccco2)n1Cc1ccccc1	-16	15	-39	-0.7	0	·	·	·	·	·	·
Cc1c(NC(=O)c2ccc(-c3ccccc3)cc2)cccc1C(=O)O	·	·	·	-1	·	·	·	·	·	·	·
COc1cccc(NC(=S)NN=C2CCC(C(C)(C)C)CC2)c1 (stereo not drawn)	·	-6	·	4.9*	2	0.006	0.009*	0.029	0.012*	0.02	0.011
O=C(COc1ccc(Br)cc1)NCc1ccccn1	-15	-14	-18	0.14	-1	·	·	·	·	·	·
CCOc1cccc(C2C(C#N)=C(N)Oc3cc(C)[nH]c(=O)c32)c1OCC (stereo not drawn)	·	·	·	0.91	·	·	·	·	·	·	·
O=C(/C=C/c1ccccc1)N1CCC(Cc2ccccc2)CC1	-20	3	-33	·	2	0.0068	0.006	0.027	0.0068	0.014*	0.01
CCOCCn1c(CN2CCN(CC)CC2)nc2c1c(=O)n(C)c(=O)n2C	3	6	-28	6.3*	1	0.0097	0.007	0.037	0.0077	0.023	0.011
COCNc1nc(OCC#N)nc(N(C)C)n1	-4	5	-20	7.6*	1	0.0069	0.0052	0.03	0.0084	0.019	0.012
O=C1N(Cc2ccc(F)cc2)CCN1c1ccc(F)cc1	·	1	·	-3.3*	1	0.0067	?	0.03	0.011*	?	0.012
C=C/C(C)=C/CC1C(=C)CCC2C(C)(C(=O)O)CCCC12C (stereo not drawn)	·	·	·	2.3*	·	0.0068	0.0092*	0.031	0.012*	?	0.014*
SMILES	Yeast life ext	WT yeast gro inh	Yeast growth inh	KCC2 mod	RAM network inh	KCC2 sec1	KCC2 bumet counter	KCC2 sec2	HEK counter1	KCC2 retest ouab	HEK counter2
CCOc1ccccc1N1CCN(C(=O)/C=C/c2cccc([N+](=O)[O-])c2)CC1	-2	10	-18	-3.8*	0	0.0054	0.0048	0.027*	0.0057*	0.017*	?
Cn1c(=O)c2c(nc(SCC(=O)NCc3ccco3)n2C)n(C)c1=O	-8	-14	10	5.1*	0	0.0066	0.0037	0.032	0.0073	0.018	0.0097
COc1cccc(-n2c([S-])c(C(=O)Nc3ccc(C(F)(F)F)cc3)[n+]3ccccc23)c1	·	12	·	-1.4	3	·	·	·	·	·	·
Cc1ccc(S(=O)(=O)Nc2cnn(-c3ccccc3)c(=O)c2Cl)cc1	·	-4	·	-0.81	0	·	·	·	·	·	·
COc1ccc(C(=O)NC(=S)N2CCN(c3ccc([N+](=O)[O-])cc3)CC2)cc1	13	21	-35	4.1*	2	0.0063	0.012*	0.032	0.0096*	0.029*	0.011*
COc1cc(-n2nc(C)c3c2OC(N)=C(C#N)C3c2ccccc2)c(Cl)c(Br)c1O (stereo not drawn)	-4	9	-14	-2.6*	4	0.0063	0.0028*	0.027*	0.0059*	0.014*	?
O=C(CSc1ccc(-c2ccc(F)cc2)nn1)N1CCCCC1	-26	-3	-20	-5.3*	1	0.0063	0.005	0.026	0.0075	0.014*	0.01
C(=N\Nc1nc2ccccc2[nH]1)/C1CCCCC1	·	-2	·	-0.34	1	·	·	·	·	·	·
O=C(OCn1ncc(Cl)c(Cl)c1=O)c1cccc(C(F)(F)F)c1	-13	5	62*	·	3	0.0092	?	0.033	0.0059*	0.015*	0.012
Cc1ccc(N2CCN(CCc3nc4cc(NC(=O)c5ccco5)ccc4n3C)CC2)cc1	-2	2	-24	-1.8	2	·	·	·	·	·	·
CCSc1ncnc2sc3c(c12)CCC3	-9	-4	-4	0.93	0	·	·	·	·	·	·
O=C(Nc1ccc(NC(=O)c2cc([N+](=O)[O-])ccc2N2CCOCC2)cc1)c1cccs1	·	-18	·	0.18	2	·	·	·	·	·	·
CCCc1cc(-c2n[nH]c(=S)n2-c2cccc(C)c2)cs1	·	57	·	106*	0	0.022*	0.2*	0.04	0.058*	0.062*	0.017*
